ChEMBL document CHEMBL1641462, “Synthesis and in vivo evaluation of ¹⁸F-fluoroethyl GF120918 and XR9576 as positron emission tomography probes for assessing the function of drug efflux transporters” (Bioorg Med Chem, 2011)
The source made the active and inactive calls.

Key:
Format in all cases: cell-based
Conditions in all cases: 7.4 M; tested as the 18F-labelled form
[1] = Increase of P-glycoprotein-mediated intracellular drug uptake expressed in human MES-SA/Dx5 cells at 7.4 MBq/ml after 120 mins by gamma counting in presence of 10 uM of N-(4-(2-(1,2,3,4-tetrahydro-6,7-dimethoxy-2- isoquinolinyl)ethyl)phenyl)-9,10-dihydro-5-fluoroethoxy-9- oxo-4-acridine carboxamide
How it was run: (§1)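 MES-SA/Dx5 doxorubicin-resistant human uterine sarcoma cells grown in McCoy's 5A + 10% FCS at 37 °C, 5% CO2; monolayers (10^5 cells/well) incubated 120 min with 7.4 MBq/ml [18F]-tracer ± 10 µM inhibitor. Washed five times in cold PBS, lysed in 0.2 M NaOH, gamma counted, normalized to protein (%ICD/mg). Percent increase vs untreated cells; triplicate.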

[2] = Increase of P-glycoprotein-mediated intracellular drug uptake expressed in human MES-SA/Dx5 cells at 7.4 MBq/ml after 120 mins by gamma counting in presence of 10 uM of quinoline-3-carboxylic acid [2-(4-{2-[7-(2-fluoroethoxy)- 6-methoxy-3,4-dihydro-1H-isoquinolin-2-yl]ethyl}phenylc arbamoyl)-4,5-dimethoxyphenyl]amide; how it was run: as §1
[3] = Increase of P-glycoprotein-mediated intracellular drug uptake expressed in human MES-SA/Dx5 cells at 7.4 MBq/ml after 120 mins by gamma counting in presence of 10 uM of XR9576; how it was run: as §1
[4] = Increase of P-glycoprotein-mediated intracellular drug uptake expressed in human MES-SA/Dx5 cells at 7.4 MBq/ml after 120 mins by gamma counting in presence of 10 uM of GF120918; how it was run: as §1

Measured: Drug uptake

COc1cc2c(cc1OC)CN(CCc1ccc(NC(=O)c3cccc4c(=O)c5cccc(OCCF)c5[nH]c34)cc1)CC2
active: [1] | [2] | [3] | [4]

COc1cc(NC(=O)c2cnc3ccccc3c2)c(C(=O)Nc2ccc(CCN3CCc4cc(OC)c(OCCF)cc4C3)cc2)cc1OC
active: [1] | [2] | [3] | [4]
